According to ChEMBL document CHEMBL2150923, “Synthesis and biological evaluation of 2,3-diarylimidazo[1,2-a]pyridines as antileishmanial agents” (Eur J Med Chem, 2012):
pIC50: −log10 of the molar value. The source made the active and inactive calls. No cut-off for these calls is given here.

Experiments:
Leishmania major [1] = assay: Antileishmanial activity against amastigote form of Leishmania major MHOM/IL/81/BNI infected in Balb/c mouse peritoneal macrophages assessed as inhibition of intracellular amastigote burden at 10 uM […] by May-Grunwald-Geimsa staining; format: functional
How it was run: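 Peritoneal macrophages from Balb/c mice at 1.5×10^5 cells/mL in RPMI 1640 + 15% FBS on glass slides, allowed to attach for 24 h (37 °C, 5% CO2). They were then infected with stationary-phase promastigotes (1.5×10^5/mL) for 24 h, washed, and exposed to 10 µM compound. Medium plus drug was renewed at 48 h. After 2 more days, cells were methanol-fixed, Giemsa-stained, and amastigotes counted per 100 macrophages in duplicate wells.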

[2] = Selectivity index, ratio of IC50 for human HeLa cells to IC50 for promastigote form of Leishmania major MHOM/IL/81/BNI; format: toxicity, cell-based; settings: read-out: Ratio IC50
HeLa = assay: Cytotoxicity against human HeLa cells after 96 hrs by resazurin-based spectrofluorimetric method; format: cell-based
How it was run: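 HeLa cells in RPMI 1640 + 10% serum were seeded at 10^5/mL and incubated 24 h at 37 °C, 5% CO2. Compound dilutions were then added in duplicate, with DMSO at most 1% final. After 96 h, resazurin was added; after a further 3 h at 37 °C, fluorescence was read at ex 550/em 590 nm.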

Leishmania major [3] = assay: Antileishmanial activity against promastigote form of Leishmania major MHOM/IL/81/BNI after 96 hrs by resazurin-based spectrofluorimetric method; format: functional, organism-based
How it was run: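 Promastigotes were maintained in Schneider's medium + 13% heat-inactivated FBS at 26 °C. They were seeded at 10^6/mL and exposed to compound for 96 h at 26 °C; DMSO was at most 1% final. Resazurin was added 4 h before reading, with fluorescence at ex 550/em 590 nm. IC50 values are means of at least three determinations.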

[4] = Inhibition of pig brain CK1delta/epsilon using RRKHAAIGpSAYSITA as substrate and [32gammaP]ATP after 30 mins by scintillation counting; parameters: species or system Sus scrofa
How it was run: (§1)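 Kinase reactions at 30 °C for 30 min with 15 µM [γ-33P]ATP and 25 µM CKS peptide, in buffer A (Mops pH 7.2, EGTA, MgCl2, DTT, vanadate). Porcine-brain CK1δ/ε was run in three-fold diluted buffer A. LmCK1.2 was His-tagged, expressed in E. coli and cobalt-purified. Reactions were spotted on P81 paper, washed in 1% phosphoric acid, and counted by scintillation. After blank subtraction, activity is expressed as % of the uninhibited maximum, with DMSO controls.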

[5] = Inhibition of Leishmania major recombinant His-tagged CK1.2 using RRKHAAIGpSAYSITA as substrate and [32gammaP]ATP after 30 mins by scintillation counting; how it was run: as §1
[6] = Methanol-buffer partition coefficient, log D of the compound by RP-HPLC analysis at pH 4.5; format: physicochemical
How it was run: (§2)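 Log D was determined by RP-HPLC on a C18 column with methanol and aqueous buffer: 0.01 M acetic acid for pH 4.5, and 0.01 M ammonium acetate for […]. Dead time was taken from thiourea. Extrapolated log kw was calibrated against 30 OECD reference substances, and log D read by interpolation for each pH.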

[7] = Methanol-buffer partition coefficient, log D of the compound by RP-HPLC analysis at pH 7.5; format: physicochemical; how it was run: as §2
Leishmania major [8] = assay: Inhibition of Leishmania major PKC
Leishmania major [9] = assay: Antileishmanial activity against amastigote form of Leishmania major MHOM/IL/81/BNI infected in Balb/c mouse peritoneal macrophages assessed as inhibition of intracellular amastigote burden at 1 uM after 48 hrs by May-Grunwald-Geimsa staining; format: functional

Row | SMILES | inhibition at 10 µM (Leishmania major [1]) | selectivity ratio [2] | pIC50 (HeLa) | pIC50 (Leishmania major [3]) | pIC50 [4] | pIC50 [5] | chromatographic logD [6] | chromatographic logD [7] | inhibition (Leishmania major [8]) | inhibition at 1 µM (Leishmania major [9])
1 | N=C(N)c1ccc(OCCCCCOc2ccc(C(=N)N)cc2)cc1 [PENTAMIDINE] | 99% | 3.13 | 4.82 | 5.32 | – | – | – | – | – | –
2 | Clc1cc(Cl)cc(-c2nc3ccccn3c2-c2cccnc2)c1 | – | 0.89 | 4.55 | 4.50 | – | – | – | – | – | –
3 | O=C(O)c1ccc(-c2c(-c3ccccc3)nc3ccccn23)cc1 | – | – | – | < 4.00 | – | – | – | – | – | –
4 | c1ccc(-c2nc3ccccn3c2-c2ccncc2)cc1 | 32% | 3.85 | 4.60 | 5.19 | 6.60 | 6.52 | 2.03 | 2.87 | – | –
5 | c1ccc(-c2nc3ccccn3c2-c2cncnc2)cc1 | – | – | – | < 4.00 | – | – | – | – | – | –
6 | c1ccc(-c2nc3ccccn3c2-c2ccccc2)cc1 | 84% | 1.38 | 4.51 | 4.65 | < 5.00 | < 5.00 | 2.15 | 4.5 | – | –
7 | CC(=O)Oc1ccc(-c2c(-c3ccccc3)nc3ccccn23)cc1 | – | 2.5 | 4.40 | 4.80 | – | – | – | – | – | –
8 | O=[N+]([O-])c1ccc(-c2c(-c3ccccc3)nc3ccccn23)cc1 | 68% | 5.51 | 4.57 | 5.31 | < 5.00 | < 5.00 | 3.29 | 4.35 | – | –
9 | Cc1ccc(-c2c(-c3ccccc3)nc3ccccn23)cc1 | 96% | 1 | 5.40 | 5.40 | < 5.00 | < 5.00 | 2.61 | 5.13 | – | –
10 | Fc1ccccc1-c1nc2ccccn2c1-c1cccnc1 | – | 0.83 | 4.54 | 4.46 | – | – | – | – | – | –
11 | c1ccc(-c2nc3ccccn3c2-c2ccsc2)cc1 | – | 2.45 | 4.46 | 4.84 | – | – | – | – | – | –
12 | Fc1ccc(-c2nc3ccccn3c2-c2cccnc2)cc1 | – | 2.27 | 4.06 | 4.42 | – | – | – | – | – | –
13 | Fc1ccccc1-c1nc2ccccn2c1-c1ccccc1 | – | 0.46 | 4.74 | 4.41 | – | – | – | – | – | –
14 | N#Cc1ccc(-c2c(-c3ccccc3)nc3ccccn23)cc1 | – | – | – | < 4.00 | – | – | – | – | – | –
15 | COc1ccccc1-c1nc2ccccn2c1-c1ccccc1 | – | 1.32 | 4.62 | 4.74 | – | – | – | – | – | –
16 | COc1ccc(-c2c(-c3ccccc3)nc3ccccn23)cc1 | 71% | 1.92 | 4.85 | 5.14 | 6.20 | 5.92 | 2.31 | 4.58 | – | –

Row | SMILES | inhibition at 10 µM (Leishmania major [1]) | selectivity ratio [2] | pIC50 (HeLa) | pIC50 (Leishmania major [3]) | pIC50 [4] | pIC50 [5] | chromatographic logD [6] | chromatographic logD [7] | inhibition (Leishmania major [8]) | inhibition at 1 µM (Leishmania major [9])
17 | CCOC(=O)c1ccc(-c2nc3ccccn3c2-c2ccccc2)cc1 | 86% | 8.65 | 3.46 | 4.40 | < 5.00 | < 5.00 | 4.26 | 5.46 | inactive | –
18 | c1ccc(-c2nc3ccccn3c2-c2cccnc2)cc1 | – | 0.18 | 5.40 | 4.65 | – | – | – | – | – | –
19 | Oc1ccc(-c2c(-c3ccccc3)nc3ccccn23)cc1 | – | 0.4 | 4.80 | 4.40 | – | – | – | – | – | –
20 | CC(C)(C)C(=O)Oc1ccc(-c2c(-c3ccccc3)nc3ccccn23)cc1 | 95% | 5.43 | 4.42 | 5.15 | < 5.00 | < 5.00 | 4.04 | 5.9 | inactive | –
21 | NC(=O)c1ccc(-c2c(-c3ccccc3)nc3ccccn23)cc1 | – | 1 | 4.57 | 4.57 | – | – | – | – | – | –
22 | O=[N+]([O-])c1cccc(-c2c(-c3ccc(F)cc3)nc3ccccn23)c1 | – | – | – | < 4.00 | – | – | – | – | – | –
23 | O=[N+]([O-])c1ccc(-c2nc3ccccn3c2-c2ccccc2)cc1 | 84% | 18.5 | 3.26 | 4.52 | < 5.00 | < 5.00 | 4.2 | 4.65 | inactive | –
24 | COc1ccc(-c2nc3ccccn3c2-c2cccc([N+](=O)[O-])c2)cc1 | – | 2.14 | 4.52 | 4.85 | – | – | – | – | – | –
25 | Clc1cc(Cl)cc(-c2nc3ccccn3c2-c2ccccc2)c1 | – | 1.71 | 4.17 | 4.41 | < 5.00 | < 5.00 | 5.58 | 6.1 | inactive | 71%
26 | Clc1cc(Cl)cc(-c2c(-c3ccccc3)nc3ccccn23)c1 | 79% | 2.34 | 4.74 | 5.11 | < 5.00 | < 5.00 | 4.53 | 5.88 | – | –
27 | Nc1ccc(-c2c(-c3ccccc3)nc3ccccn23)cc1 | – | 0.65 | 4.55 | 4.37 | – | – | – | – | – | –
28 | Clc1cccc(-c2nc3ccccn3c2-c2ccccc2)c1 | 94% | 1.14 | 5.30 | 5.36 | < 5.00 | < 5.00 | 3.91 | 5.25 | – | –
29 | COc1ccc(-c2nc3ccccn3c2-c2ccccc2)cc1 | 85% | 1.8 | 4.32 | 4.58 | < 5.00 | < 5.00 | 2.04 | 4.59 | – | –
30 | CCOC(=O)c1ccc(-c2c(-c3ccccc3)nc3ccccn23)cc1 | 18% | 0.96 | 5.30 | 5.28 | 5.15 | 5.40 | 3.59 | 5.19 | – | –
31 | Fc1ccc(-c2nc3ccccn3c2-c2ccccc2)cc1 | – | 3.13 | 4.14 | 4.64 | – | – | – | – | – | –
